One block for each compound: values may come before it.
Key:
P-gp (Abcb1a) = assay: Real-time RT-PCR of transporter mRNA in mouse tissues after exogenous hormones; format: in vivo; settings: uterus and endocervix; Gapdh-normalized
Method in brief: (§1)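 Tissues were taken from naturally cycling mice at estrus or diestrus (vaginal cytology staging) and from PMSG- or Depo-Provera-synchronized mice, 3–5 mice each. Real-time RT-PCR transporter mRNA was normalized to Gapdh by the 2−ΔCt method; Student's t-test between stages.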

P-gp (Abcb1a/1b) protein = format: in vivo, mouse; settings: endocervix, ectocervix, vagina
Method in brief: (§2)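 Tissues came from natural estrus and diestrus mice (staged by vaginal cytology) and synchronized mice (estrus 24 h after PMSG; diestrus 7 days after first Depo-Provera), at least 3 mice each. Primary antibody dilutions: P-gp 1:15, Bcrp 1:25, Mrp4 1:15, overnight at 4 °C. Then biotinylated secondary (1:200, 30 min RT), ABC 30 min, AEC, hematoxylin. Non-immune IgG as negative control.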

Mrp4 protein = format: in vivo, mouse; settings: endocervix, ectocervix, and vagina; vs natural estrous cycle
Method in brief: as §2

Mrp4 (Abcc4) = assay: Real-time RT-PCR of transporter mRNA in mouse tissues after exogenous hormones; format: in vivo; settings: uterus, endocervix, and colorectum; Gapdh-normalized
Method in brief: as §1

P-gp (Abcb1b) = assay: as above; format: in vivo; settings: uterus and ectocervix; Gapdh-normalized
Method in brief: as §1

Bcrp (Abcg2) = assay: as above; format: in vivo; settings: uterus; Gapdh-normalized
Method in brief: as §1

Bcrp protein = format: in vivo, mouse; settings: compared to the natural estrous stages
Method in brief: as §2

[1] = tested on: NRs for mineralocorticoids; settings: cited from earlier work
[2] = biological target: glucocorticoid receptor (GR); settings: agonist; approximate; cited from earlier work
NRs for estrogen = settings: cited from earlier work
Mrp4 [3] = biological target: T1, Mrp4 (Mus musculus, UniProt E9Q236); assay: Effect of MK571 on tissue distribution of vaginally administered TFV; format: in vivo
T1 sequence (E9Q236 1-1325): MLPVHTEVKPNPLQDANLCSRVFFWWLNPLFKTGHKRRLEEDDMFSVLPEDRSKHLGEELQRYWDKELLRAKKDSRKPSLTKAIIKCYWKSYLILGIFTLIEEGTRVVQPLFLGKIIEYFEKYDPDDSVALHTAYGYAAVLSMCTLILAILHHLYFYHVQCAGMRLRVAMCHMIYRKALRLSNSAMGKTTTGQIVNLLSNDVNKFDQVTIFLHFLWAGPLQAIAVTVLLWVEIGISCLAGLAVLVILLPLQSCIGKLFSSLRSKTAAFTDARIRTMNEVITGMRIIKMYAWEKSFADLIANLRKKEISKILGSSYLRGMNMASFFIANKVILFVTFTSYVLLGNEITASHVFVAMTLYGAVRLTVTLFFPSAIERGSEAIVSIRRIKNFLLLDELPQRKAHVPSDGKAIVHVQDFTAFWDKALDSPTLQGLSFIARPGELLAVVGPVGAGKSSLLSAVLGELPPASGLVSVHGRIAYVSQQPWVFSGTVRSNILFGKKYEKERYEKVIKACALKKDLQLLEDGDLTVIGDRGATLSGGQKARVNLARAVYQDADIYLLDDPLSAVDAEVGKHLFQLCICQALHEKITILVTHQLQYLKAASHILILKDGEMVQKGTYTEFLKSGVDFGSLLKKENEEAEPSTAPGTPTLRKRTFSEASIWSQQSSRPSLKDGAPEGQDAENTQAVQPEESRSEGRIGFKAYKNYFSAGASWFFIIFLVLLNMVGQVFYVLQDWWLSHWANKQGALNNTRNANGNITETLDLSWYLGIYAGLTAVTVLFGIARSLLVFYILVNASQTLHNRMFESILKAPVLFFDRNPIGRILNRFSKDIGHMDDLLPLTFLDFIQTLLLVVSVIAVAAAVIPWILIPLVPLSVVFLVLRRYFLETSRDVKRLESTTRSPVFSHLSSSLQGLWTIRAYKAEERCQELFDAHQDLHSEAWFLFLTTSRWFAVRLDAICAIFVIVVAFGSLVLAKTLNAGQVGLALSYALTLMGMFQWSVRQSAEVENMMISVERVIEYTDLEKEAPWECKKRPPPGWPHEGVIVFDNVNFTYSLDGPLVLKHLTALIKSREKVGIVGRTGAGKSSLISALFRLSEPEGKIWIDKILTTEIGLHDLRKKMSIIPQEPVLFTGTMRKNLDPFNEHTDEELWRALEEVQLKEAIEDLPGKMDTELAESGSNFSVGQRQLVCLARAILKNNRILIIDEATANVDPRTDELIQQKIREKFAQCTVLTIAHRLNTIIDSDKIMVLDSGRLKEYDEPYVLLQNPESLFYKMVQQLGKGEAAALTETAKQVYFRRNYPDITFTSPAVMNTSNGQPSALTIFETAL
Method in brief: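 Synchronized mice got IP saline or MK571 (100 μL, 7.5 mg/mL), then 20 μL vaginal gel 30 min later. Gel: 2.7% universal placebo (pH 4.4) with 3H-TFV plus unlabelled TFV, ±MK571. Ketamine/xylazine IP 5 min before gel. At 0.5 and 1 h: CVL (8 × 25 μL saline), plasma, tissues. Scintillation counting; total TFV from labelled:unlabelled ratio. 7–13 mice per point; ANOVA.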

Mrp4 [4] = biological target: T1, Mrp4; assay: Effect of MK571 on tissue distribution of IP-administered TFV; format: in vivo
Method in brief: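 Synchronized mice received 100 μL saline or saline containing 7.5 mg/mL MK571 IP. 15 min later they received 100 μL 3H-TFV in saline IP (0.94 × 10−5 mmol/mL, 125 μCi/mL). At 1.5 h: CVL (3 × 20 μL saline), plasma and tissues. Samples were dissolved in Solvable overnight at 50 °C, decolorized with H2O2 (50 °C, 1 h), then counted by scintillation. Two groups compared by t-test.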

[5] = In vitro release of TFV from gels, Franz cell apparatus; format: physicochemical
Method in brief: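 Gels containing TFV, with or without MK571, were placed in the donor chamber of a Franz cell with PBS in the acceptor chamber. Acceptor TFV concentration over time gave cumulative release (30 and 60 min) and Papp. Three gels per group, mean ± SD.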

[6] = MK571 incorporated into TFV gel vs control, 0.5 h post gel
[7] = MK571 incorporated into TFV gel vs control, 1.0 h

Compound: PMSG: exogenous hormone known to stimulate estrogen levels, used to synchronize mice into estrus
- Abcb1a mRNA level compared to either stage of the natural cycle (P-gp (Abcb1a)): significantly altered
- P-gp protein abundance or localization compared to natural estrous cycle (P-gp (Abcb1a/1b) protein): did not exert an obvious effect
- epithelial and stromal abundance of Mrp4 protein (Mrp4 protein): decreased
- Mrp4 mRNA level compared to either stage of the natural cycle (Mrp4 (Abcc4)): significantly altered
- Abcb1b mRNA level compared to either stage of the natural cycle (P-gp (Abcb1b)): significantly altered
- Bcrp mRNA level compared to either stage of the natural cycle (Bcrp (Abcg2)): significantly altered
- Bcrp protein density in vaginal epithelium (Bcrp protein): appeared to decrease

Compound: CC(=O)O[C@]1(C(C)=O)CC[C@H]2[C@@H]3C[C@H](C)C4=CC(=O)CC[C@]4(C)[C@H]3CC[C@@]21C [MPA, medroxyprogesterone acetate]
- binding to nuclear receptor [1]: does not bind significantly
- EC50 [2]: ~0.01 µM
- binding to nuclear receptor (NRs for estrogen): does not bind significantly

- TFV concentration in CVL and endocervix (Mrp4 [3]; [6]): remained unchanged
- TFV concentration in mouse vaginal tissue (Mrp4 [3]; [6]): significantly higher
- TFV CVL concentration (Mrp4 [3]; [7]): significantly decreased
- TFV concentration in plasma and uterus (Mrp4 [3]; [7]): remained unchanged
- TFV concentration in the colorectum (Mrp4 [3]; [7]): significantly increased
- decrease in TFV concentration in endocervix, ectocervix, and vagina (Mrp4 [3]; [7]): not statistically significant
- TFV concentration in CVL and vagina (Mrp4 [4]; MK571 IP 15 min before IP TFV, 1.5 h post-TFV, p = 0.04): increased
- TFV colorectum/plasma ratio (Mrp4 [4]; MK571 IP co-administration, IP TFV, 1.5 h, p = 0.006): significantly increased
- TFV vagina/plasma ratio (Mrp4 [4]; MK571 IP co-administration, IP TFV, 1.5 h, p = 0.03): significantly increased
- permeability coefficient Papp of TFV, gel with vs without MK571 ([5]; Franz cell apparatus, acceptor chamber): almost identical
- impact of MK571 incorporation into the gel on in vitro release profile of TFV ([5]; vs gel containing TFV alone, Franz cell, PBS acceptor): did not have any impact
Compound: CN(C)C(=O)CCSC(SCCC(=O)O)c1cccc(/C=C/c2ccc3ccc(Cl)cc3n2)c1 (stereo not drawn) [MK571]
- TFV concentrations in plasma, uterus, and colorectum (Mrp4 [3]; MK571 IP solution 30 min before vaginal TFV gel vs TFV gel only): only slightly increased or remained unchanged
- TFV concentration in plasma, uterus, ectocervix, and colorectum (Mrp4 [3]; [6]): slightly, but not significantly, increased

Compound: C[C@H](Cn1cnc2c(N)ncnc21)OCP(=O)(O)O [TFV, tenofovir]
- TFV distribution compared to its plasma concentration (Mrp4 [4]; after IP administration, 1.5 h): preferentially distributed into cervicovaginal tissues and fluid

Source: PMC5362249 (Biochemical pharmacology, 2016)
